# Experimental data reported in paper PMC3983399 (Journal of Medicinal Chemistry, 2014).
# Experiments:
# M14 melanoma cell line = assay: CellTiter-Glo viability assay, M14 cells; assay type: cell-based
# How it was run: (§1)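 Cells plated at 1250/well in serum-free medium (F12 for CHO-K1 and A549, DMEM for M14). Compounds given as 10-point 1:3 dilution series starting at 300 µM before addition, with gefitinib as assay control. Incubated 72 h at 37 °C, 5% CO2. CellTiter-Glo added, 15 min at room temperature, luminescence read. Normalized to media-only (0%) and 1% DMSO-treated cells (100%). Percent inhibition is the mean of three experiments ± SD.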
# [1] = tested on: A549 nonsmall cell lung cancer cell line; assay: CellTiter-Glo viability assay, A549 cells; assay type: cell-based; details: Homo sapiens, A549, read-out: Inhibition % @ 100 μM A549
# How it was run: as §1
# M14 cells = assay: ApoTox-Glo triplex assay; assay type: cell-based; details: for cytotoxicity response / effect on cell viability (live cell protease): early time point (4 h); for time of caspase activity spike: time points 4, 24, 48, 72 h
# How it was run: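 M14 #5 cells, 1250/well in serum-free DMEM, preincubated 4 h at 37 °C, 5% CO2. Compounds (1:3 serial dilutions) incubated 4, 24, 48 and 72 h alongside ionomycin, terfenadine and panobinostat controls. Viability/cytotoxicity reagent (400 µM GF-AFC, 400 µM bis-AAF-R110 in reagent) 30 min at 37 °C; fluorescence Ex400/Em505 (live-cell protease) and Ex485/Em520 (dead-cell protease). Then Caspase-Glo 3/7, 30 min at room temperature, luminescence.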
# HDAC1 = HDAC1 (Homo sapiens, UniProt Q13547); assay: HDAC inhibition, HDAC1; assay type: biochemical; details: up to 100 μM, data not shown
# HDAC2 = HDAC2 (Homo sapiens, UniProt Q92769); assay: HDAC inhibition, HDAC2; assay type: biochemical; details: up to 100 μM, data not shown
# HDAC6 = target: T1, HDAC6 (Homo sapiens, UniProt Q9UBN7); assay: HDAC inhibition, HDAC6; assay type: biochemical; details: up to 100 μM, data not shown
# T1 sequence (Q9UBN7 1-1215): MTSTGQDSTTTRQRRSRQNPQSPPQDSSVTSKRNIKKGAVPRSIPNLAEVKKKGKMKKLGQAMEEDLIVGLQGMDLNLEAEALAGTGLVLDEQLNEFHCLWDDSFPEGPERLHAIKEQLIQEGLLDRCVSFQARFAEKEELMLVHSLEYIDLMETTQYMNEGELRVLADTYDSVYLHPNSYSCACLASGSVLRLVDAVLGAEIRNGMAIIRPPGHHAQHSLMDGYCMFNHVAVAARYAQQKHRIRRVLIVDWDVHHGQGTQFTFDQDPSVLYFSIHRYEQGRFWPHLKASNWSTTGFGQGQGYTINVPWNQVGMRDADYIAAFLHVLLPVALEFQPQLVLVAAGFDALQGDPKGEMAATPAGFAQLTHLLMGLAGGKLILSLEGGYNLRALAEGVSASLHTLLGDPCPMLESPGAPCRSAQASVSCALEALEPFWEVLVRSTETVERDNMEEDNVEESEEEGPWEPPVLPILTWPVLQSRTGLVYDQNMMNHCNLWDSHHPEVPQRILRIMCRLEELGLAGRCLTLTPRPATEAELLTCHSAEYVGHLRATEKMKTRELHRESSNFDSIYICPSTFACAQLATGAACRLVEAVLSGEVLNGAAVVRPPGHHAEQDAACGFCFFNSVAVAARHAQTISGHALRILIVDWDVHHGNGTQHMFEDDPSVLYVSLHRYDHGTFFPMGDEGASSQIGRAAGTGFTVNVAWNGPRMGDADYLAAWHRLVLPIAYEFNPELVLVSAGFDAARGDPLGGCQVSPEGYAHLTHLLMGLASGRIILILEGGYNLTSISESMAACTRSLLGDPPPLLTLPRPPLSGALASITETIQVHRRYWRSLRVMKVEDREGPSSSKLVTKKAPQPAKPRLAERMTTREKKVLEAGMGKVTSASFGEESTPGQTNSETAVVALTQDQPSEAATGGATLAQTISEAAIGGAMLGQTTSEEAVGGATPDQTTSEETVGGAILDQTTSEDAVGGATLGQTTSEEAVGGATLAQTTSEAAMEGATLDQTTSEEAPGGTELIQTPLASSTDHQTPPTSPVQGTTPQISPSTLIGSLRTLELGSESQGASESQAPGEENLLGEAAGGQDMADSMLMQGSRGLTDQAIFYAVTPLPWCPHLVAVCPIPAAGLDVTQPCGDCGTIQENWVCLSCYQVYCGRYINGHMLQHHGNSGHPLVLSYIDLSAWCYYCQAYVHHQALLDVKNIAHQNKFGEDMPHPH
# [2] = tested on: SKMEL-28 melanoma cell line; assay: Hexosaminidase viability assay, SKMEL-28; assay type: cell-based; details: Homo sapiens, SK-MEL-28, read-out: IC50 SKMEL-28, text
# How it was run: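 Cells in 96-well plates grown overnight, then treated 48 h with compound at 0–50 µM. Wells washed with PBS. Hexosaminidase substrate added for 30 min at 37 °C, followed by developer; absorbance read at 405 nm. Percent viability = (treated absorbance/control absorbance) × 100.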
# [3] = tested on: melanoma cells with mutated Q61LNRAS and wild-type BRAF (M202 and M207); details: up to 10 μM; cited from earlier work
# Chain of HDAC2 (Q92769 whole entry): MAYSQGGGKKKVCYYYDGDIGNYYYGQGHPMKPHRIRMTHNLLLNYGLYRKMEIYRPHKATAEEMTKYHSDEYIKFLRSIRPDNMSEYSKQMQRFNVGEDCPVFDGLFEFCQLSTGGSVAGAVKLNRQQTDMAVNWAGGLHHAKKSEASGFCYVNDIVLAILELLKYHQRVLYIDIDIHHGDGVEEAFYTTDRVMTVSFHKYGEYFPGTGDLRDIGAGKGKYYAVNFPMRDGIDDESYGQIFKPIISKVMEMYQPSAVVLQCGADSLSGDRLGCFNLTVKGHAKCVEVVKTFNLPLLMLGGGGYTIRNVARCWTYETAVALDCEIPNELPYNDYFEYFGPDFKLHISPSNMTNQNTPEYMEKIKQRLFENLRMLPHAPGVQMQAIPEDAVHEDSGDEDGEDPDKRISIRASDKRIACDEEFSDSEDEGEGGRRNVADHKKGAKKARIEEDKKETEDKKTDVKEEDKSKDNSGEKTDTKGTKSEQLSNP
# Chain of HDAC1 (Q13547 whole entry, species assumed): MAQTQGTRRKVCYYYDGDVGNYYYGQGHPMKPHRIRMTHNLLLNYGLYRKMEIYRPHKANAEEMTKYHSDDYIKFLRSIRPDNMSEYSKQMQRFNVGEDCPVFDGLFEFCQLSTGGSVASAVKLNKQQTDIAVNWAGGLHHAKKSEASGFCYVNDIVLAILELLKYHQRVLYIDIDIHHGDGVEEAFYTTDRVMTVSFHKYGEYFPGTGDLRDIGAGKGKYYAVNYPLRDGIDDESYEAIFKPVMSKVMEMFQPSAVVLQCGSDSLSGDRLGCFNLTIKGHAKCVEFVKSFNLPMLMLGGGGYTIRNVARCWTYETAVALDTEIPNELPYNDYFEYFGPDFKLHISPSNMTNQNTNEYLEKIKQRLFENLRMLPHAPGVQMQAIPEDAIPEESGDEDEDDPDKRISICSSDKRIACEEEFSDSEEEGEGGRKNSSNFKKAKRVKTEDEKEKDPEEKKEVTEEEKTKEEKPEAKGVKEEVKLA
compound,measurement,setting,value
CCC[C@@H]1CNC(=O)C(=O)N1C[C@@H]1CCCN1C[C@H](Cc1ccc(O)cc1)N1C[C@@H](Cc2ccc(O)cc2)N(CC(CC)c2ccccc2)C(=O)C1=O (some centres unmarked) [Compound 2],inhibition at 100 µM,"M14 melanoma cell line; Homo sapiens, M14, read-out: Inhibition % @ 100 μM M14",14 ± 3%
same,inhibition at 100 µM,[1],0%
O=C1NC[C@H](Cc2ccccc2)N(C[C@@H]2CCCN2C[C@@H](CC2CCCCC2)N2C[C@H](Cc3ccc(O)cc3)N(CCc3ccccc3)C(=O)C2=O)C1=O [Compound 2155-14],inhibition of M14 cell viability at highest tested concentration,M14 melanoma cell line; 100 μM,not able to inhibit M14 cell viability fully
same,cytotoxicity response,M14 cells,no markers for apoptosis and cytotoxicity
same,effect on cell viability (live cell protease),M14 cells,no effect on cell viability
same,time of caspase activity spike,M14 cells,24 h
same,HDAC1 inhibition,HDAC1,lack of HDAC inhibition
same,HDAC2 inhibition,HDAC2,lack of HDAC inhibition
same,HDAC6 inhibition,HDAC6,lack of HDAC inhibition
CCC[C@H]1CNC(=O)C(=O)N1C[C@@H]1CCCN1C[C@@H](CC1CCCCC1)N1C[C@H](Cc2ccc(O)cc2)N(CCc2ccccc2)C(=O)C1=O [Compound 2155-17],selectivity for M14 over A549 cells,M14 melanoma cell line; ratio of IC50,approximately 5 fold
same,selectivity for M14 over CHO-K1 cells,M14 melanoma cell line; ratio of IC50,more than 10 fold
O=C1NC[C@H](Cc2ccccc2)N(C[C@@H]2CCCN2C[C@H](Cc2ccccc2)N2C[C@H](Cc3ccc(O)cc3)N(CCC34CC5CC(CC(C5)C3)C4)C(=O)C2=O)C1=O [Compound 2155-18],IC50,"M14 melanoma cell line; Homo sapiens, M14, read-out: IC50 M14, Table 3, mean of three ± SD",890 ± 70 nM
same,HDAC1 inhibition,HDAC1,lack of HDAC inhibition
same,HDAC2 inhibition,HDAC2,lack of HDAC inhibition
same,IC50,[2],890 ± 70 nM
same,HDAC6 inhibition,HDAC6,lack of HDAC inhibition
C[C@H](CCC(=O)O)C[C@H](C)C[C@H](C)C(=O)/C=C(\O)[C@H](C)C[C@H](C)C/C=C/[C@@H](C)[C@@H](O)[C@@H](C)[C@@H](O)C[C@@H]1CC[C@@](C)([C@H]2CC[C@@](C)([C@@H](C)O)O2)O1 [ionomycin],cytotoxicity response,M14 cells,strong cytotoxicity response
same,effect on cell viability (live cell protease),M14 cells,dose-dependent loss of viability
same,time of caspase activity spike,M14 cells,did not induce a spike in caspase activity
Cc1[nH]c2ccccc2c1CCNCc1ccc(/C=C/C(=O)NO)cc1 [panobinostat],cytotoxicity response,M14 cells,no effect
same,effect on cell viability (live cell protease),M14 cells,no effect
same,time of caspase activity spike,M14 cells,24 to 48 h
CC(C)(C)c1ccc(C(O)CCCN2CCC(C(O)(c3ccccc3)c3ccccc3)CC2)cc1 (centres unmarked) [terfenadine],cytotoxicity response,M14 cells,cytotoxicity spike
same,effect on cell viability (live cell protease),M14 cells,early loss of cell viability
same,time of caspase activity spike,M14 cells,4 to 24 h
CCCS(=O)(=O)Nc1ccc(F)c(C(=O)c2c[nH]c3ncc(-c4ccc(Cl)cc4)cc23)c1F [vemurafenib],activity against M202 and M207 melanoma cells,[3],inactive
